# Measurements published in ChEMBL document CHEMBL3407439, “A facile and novel synthesis of N(2)-, C(6)-substituted pyrazolo[3,4-d]pyrimidine-4 carboxylate derivatives as adenosine receptor antagonists” (Eur J Med Chem, 2015).
# Columns and labels:
# Adenosine receptor A1 = target: T1, Adenosine receptor A1 (Homo sapiens, UniProt P30542); experiment: Displacement of [3H]CCPA from human adenosine A1 receptor expressed in CHO cells by Top Count analysis; format: cell-based
# T1 sequence (P30542 whole entry): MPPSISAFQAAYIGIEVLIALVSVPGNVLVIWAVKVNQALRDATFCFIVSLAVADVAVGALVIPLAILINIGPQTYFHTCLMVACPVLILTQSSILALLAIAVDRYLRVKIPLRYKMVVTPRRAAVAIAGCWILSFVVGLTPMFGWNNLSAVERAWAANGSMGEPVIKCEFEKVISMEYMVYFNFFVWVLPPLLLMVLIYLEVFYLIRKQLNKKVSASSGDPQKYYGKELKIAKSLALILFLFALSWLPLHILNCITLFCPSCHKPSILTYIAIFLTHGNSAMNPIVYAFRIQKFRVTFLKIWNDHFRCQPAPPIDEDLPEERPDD
# Method in brief: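 Tritiated-radioligand competition binding at hA1 receptor, 3 h at room temperature; nonspecific binding with 1 mM theophylline. Separation by GF/B glass-fibre filtration, filter radioactivity counted by scintillation (57% efficiency). Ki from competition curves by nonlinear curve fitting.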
# Adenosine receptor A2a = Adenosine receptor A2a (Homo sapiens, UniProt P29274); experiment: Displacement of [3H]NECA from human adenosine A2A receptor expressed in CHO cells by Top Count analysis; format: cell-based
# Sequence of Adenosine receptor A2a (P29274 whole entry): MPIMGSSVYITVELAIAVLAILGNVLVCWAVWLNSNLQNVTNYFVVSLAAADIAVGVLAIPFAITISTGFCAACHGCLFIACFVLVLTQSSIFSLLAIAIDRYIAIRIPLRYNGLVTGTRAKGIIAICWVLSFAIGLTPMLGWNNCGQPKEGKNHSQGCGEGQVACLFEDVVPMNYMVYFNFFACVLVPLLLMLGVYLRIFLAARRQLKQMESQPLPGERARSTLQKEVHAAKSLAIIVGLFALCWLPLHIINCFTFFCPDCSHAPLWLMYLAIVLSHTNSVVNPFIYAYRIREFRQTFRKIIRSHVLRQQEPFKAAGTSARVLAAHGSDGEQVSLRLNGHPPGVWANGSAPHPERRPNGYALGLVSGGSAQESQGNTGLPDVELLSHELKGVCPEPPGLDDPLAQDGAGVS
# Adenosine receptor A2b = target: T2, Adenosine receptor A2b (Homo sapiens, UniProt P29275); experiment: Antagonist activity at human adenosine A2B receptor expressed in CHO cells assessed as inhibition of NECA-induced adenylyl cyclase activity; format: functional, cell-based
# T2 sequence (P29275 whole entry): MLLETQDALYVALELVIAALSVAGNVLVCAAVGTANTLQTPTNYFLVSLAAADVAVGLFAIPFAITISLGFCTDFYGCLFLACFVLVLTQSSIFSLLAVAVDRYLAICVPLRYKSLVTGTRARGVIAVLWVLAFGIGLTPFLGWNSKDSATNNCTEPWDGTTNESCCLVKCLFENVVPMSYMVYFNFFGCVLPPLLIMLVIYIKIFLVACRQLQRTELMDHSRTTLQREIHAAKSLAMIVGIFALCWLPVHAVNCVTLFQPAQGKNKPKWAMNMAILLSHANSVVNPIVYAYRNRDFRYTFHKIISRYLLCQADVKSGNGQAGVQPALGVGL
# Method in brief: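 Membranes from CHO cells transfected with hA2B receptor incubated 20 min with 100 nM NECA, 150,000 cpm [α-32P]ATP and varying antagonist concentrations, in mixture lacking EGTA and NaCl. Ki derived from concentration-dependent inhibition of NECA-stimulated adenylyl cyclase activity; n = 3–6.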
# Adenosine receptor A3 = target: T3, Adenosine receptor A3 (Homo sapiens, UniProt P0DMS8); experiment: Displacement of [3H]HEMADO from human adenosine A3 receptor expressed in CHO cells by Top Count analysis; format: cell-based
# T3 sequence (P0DMS8 whole entry): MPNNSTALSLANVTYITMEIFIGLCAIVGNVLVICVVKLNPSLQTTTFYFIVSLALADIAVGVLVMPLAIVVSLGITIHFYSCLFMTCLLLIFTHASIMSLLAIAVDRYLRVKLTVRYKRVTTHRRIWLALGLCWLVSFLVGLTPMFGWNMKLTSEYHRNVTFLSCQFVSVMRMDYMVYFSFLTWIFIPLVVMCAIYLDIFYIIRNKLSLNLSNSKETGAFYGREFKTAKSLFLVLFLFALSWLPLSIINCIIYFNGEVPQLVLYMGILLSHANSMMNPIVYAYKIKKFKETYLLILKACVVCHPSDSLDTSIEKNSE
# Method in brief: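 Competition against [3H]HEMADO binding at hA3 receptor in CHO cells, 3 h at room temperature; nonspecific binding defined with 100 µM R-PIA.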
# [1] = target: Adenosine receptors; A1 & A3 (Homo sapiens) (UniProt P30542+P0DMS8); experiment: Selectivity ratio of Ki for human adenosine A1 receptor to Ki for human adenosine A3 receptor
# Homo sapiens = species on record: Homo sapiens; experiment: Selectivity ratio of Ki for human adenosine A2A receptor to Ki for human adenosine A3 receptor
Structure (SMILES),Ki (Adenosine receptor A1),Ki (Adenosine receptor A2a),Ki (Adenosine receptor A2b),Ki (Adenosine receptor A3),Ratio Ki [1],Ratio Ki (Homo sapiens)
CCOC(=O)c1nc(NC(=O)c2ccc(C(F)(F)F)cc2)nc2nn(C(C)C)cc12,> 100 µM,> 100 µM,> 20 µM,> 100 µM,,
CCOC(=O)c1nc(NC(=O)Cc2ccccc2)nc2nn(CC(C)(C)C)cc12,2.7 µM,5.7 µM,> 20 µM,4.3 µM,0.62,1.3
NC(=O)c1nc(N)nc2nn(CCc3ccccc3)cc12,40.2 µM,15.7 µM,> 20 µM,32.9 µM,1.2,0.47
CCOC(=O)c1nc(NC(=O)c2ccc(C)cc2)nc2nn(C)cc12,> 100 µM,11.8 µM,> 20 µM,100 µM,> 1,0.12
CC(C)n1cc2c(C(N)=O)nc(N)nc2n1,8.2 µM,9.2 µM,> 20 µM,> 100 µM,,
CCOC(=O)c1nc(N(C(=O)c2ccc(Br)cc2)C(=O)c2ccc(Br)cc2)nc2nn(C)cc12,> 100 µM,> 100 µM,> 20 µM,2.9 µM,> 34,> 34
CCOC(=O)c1nc(NC(=O)c2ccc(Cl)c(Cl)c2)nc2nn(CCc3ccccc3)cc12,> 100 µM,> 100 µM,> 20 µM,2.2 µM,> 46,> 46
CCOC(=O)c1nc(N)nc2nn(CC(C)(C)C)cc12,4 µM,5 µM,> 15 µM,10.4 µM,0.38,0.48
CC(C)(C)Cn1cc2c(C(N)=O)nc(N)nc2n1,> 90 µM,> 80 µM,> 20 µM,19.7 µM,> 4.6,> 4.1
CCOC(=O)c1nc(NC(=O)c2ccccc2)nc2nn(C(C)C)cc12,4.3 µM,3.3 µM,> 10 µM,8.6 µM,0.5,0.4
CCOC(=O)c1nc(N)nc2nn(C)cc12,8.8 µM,2 µM,> 20 µM,0.9 µM,9.7,2.2
CCOC(=O)c1nc(NC(=O)c2ccc(C(F)(F)F)cc2)nc2nn(C)cc12,> 100 µM,> 100 µM,> 20 µM,> 100 µM,,
CCOC(=O)c1nc(N(C(=O)c2ccc(F)c(F)c2)C(=O)c2ccc(F)c(F)c2)nc2nn(C)cc12,> 100 µM,> 100 µM,> 20 µM,> 100 µM,,
CCOC(=O)c1nc(NC(=O)c2ccc(F)cc2)nc2nn(CCc3ccccc3)cc12,5 µM,6.1 µM,> 20 µM,6.8 µM,0.73,0.8
CCOC(=O)c1nc(N)nc2nn(C(C)C)cc12,0.9 µM,2.6 µM,> 10 µM,14 µM,0.06,0.18
CCOC(=O)c1nc(NC(=O)c2ccc(F)cc2)nc2nn(CC(C)(C)C)cc12,2.7 µM,5.7 µM,> 20 µM,4.3 µM,0.62,1.3
